Laboratory results as given in ChEMBL document CHEMBL2406932, “Heteroaromatic and aniline derivatives of piperidines as potent ligands for vesicular acetylcholine transporter” (J Med Chem, 2013).

What was measured:
[1] = target: T1, Vesicular acetylcholine transporter (Homo sapiens, UniProt Q16572); test: Displacement of (-)-[3H]vesamicol from human VAChT expressed in rat PC12 cell membrane after 20 hrs; format: cell membranes, PC-12
T1 sequence (Q16572 whole entry): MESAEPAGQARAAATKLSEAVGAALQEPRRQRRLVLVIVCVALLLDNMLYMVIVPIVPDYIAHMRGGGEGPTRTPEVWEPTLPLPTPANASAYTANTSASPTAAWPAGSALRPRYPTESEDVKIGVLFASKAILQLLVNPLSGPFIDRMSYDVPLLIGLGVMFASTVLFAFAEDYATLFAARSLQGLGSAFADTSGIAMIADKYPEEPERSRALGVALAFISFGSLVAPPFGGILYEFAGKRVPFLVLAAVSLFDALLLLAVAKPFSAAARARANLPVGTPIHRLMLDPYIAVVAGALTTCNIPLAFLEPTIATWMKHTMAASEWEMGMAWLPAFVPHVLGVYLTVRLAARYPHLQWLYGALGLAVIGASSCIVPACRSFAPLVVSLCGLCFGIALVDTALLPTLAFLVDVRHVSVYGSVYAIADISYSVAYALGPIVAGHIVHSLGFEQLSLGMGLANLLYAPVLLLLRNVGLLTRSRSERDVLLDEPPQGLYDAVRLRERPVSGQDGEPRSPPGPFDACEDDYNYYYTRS

[2] = Displacement of [3H]DTG from sigma 2 receptor in rat liver membrane homogenates after 120 mins by scintillation counting analysis; format: cell membranes
How it was run: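 Rat liver membrane homogenate (~300 µg protein) with ~5 nM [3H]DTG plus 1 µM (+)-pentazocine to block sigma-1 sites, 120 min at room temperature, pH 7.4 Tris buffer. Nonspecific binding taken with 10 µM haloperidol. Filtration and scintillation counting.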

[3] = target: Sigma non-opioid intracellular receptor 1 (Cavia porcellus, UniProt Q60492); test: Displacement of (+)- [3H]pentazocine from sigma 1 receptor expressed in guinea pig brain membrane homogenates by scintillation counting analysis; format: cell membranes
Chain of Sigma non-opioid intracellular receptor 1 (Q60492 whole entry): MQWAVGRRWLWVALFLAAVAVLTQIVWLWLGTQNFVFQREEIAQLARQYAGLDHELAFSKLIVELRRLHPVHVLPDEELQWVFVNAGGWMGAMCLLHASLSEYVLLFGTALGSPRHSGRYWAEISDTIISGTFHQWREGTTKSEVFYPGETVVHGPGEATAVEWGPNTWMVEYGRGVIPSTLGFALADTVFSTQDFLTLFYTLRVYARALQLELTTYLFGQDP

PC-12 [4] = test: Selectivity ratio, ratio of Ki for sigma 2 receptor in rat liver homogenates to Ki for human VAChT expressed in rat PC12 cells; format: cell-based
PC-12 [5] = test: Selectivity ratio, ratio of Ki for sigma 1 receptor in guinea pig brain homogenates to Ki for human VAChT expressed in rat PC12 cells; format: cell-based

Cc1ccc(C(=O)C2CCN([C@@H]3Cc4c(N)cccc4C[C@H]3O)CC2)cn1 (racemic)
Ki [1]: 48 nM | Ki [2]: 27500 nM

COc1ccc(C(=O)C2CCN([C@@H]3Cc4ccccc4C[C@H]3O)CC2)cn1 (racemic)
Ki [3]: 986 nM | Ki [1]: 8.36 nM | Ki [2]: 2570 nM

CNc1ccc(C(=O)C2CCN(C3Cc4ccccc4CC3O)CC2)cc1 (single isomer, unassigned; (+))
Ki [3]: 1170 nM | Ratio Ki (PC-12 [4]): 408 | Ratio Ki (PC-12 [5]): 61.5 | Ki [1]: 19 nM | Ki [2]: 7760 nM

Nc1cccc2c1C[C@@H](N1CCC(C(=O)c3cccnc3)CC1)[C@H](O)C2 (racemic)
Ki [3]: 20300 nM | Ratio Ki (PC-12 [4]): 43 | Ratio Ki (PC-12 [5]): 170 | Ki [1]: 118 nM | Ki [2]: 5080 nM
